Measured values: ChEMBL document CHEMBL4190262, “Tuning of β-glucosidase and α-galactosidase inhibition by generation and in situ screening of a library of pyrrolidine-triazole hybrid molecules” (Eur J Med Chem, 2017)
Active and inactive are the calls of the source. The rule behind the calls is not given here.

Legend:
[1] = biological target: T1, Beta-galactosidase (Aspergillus oryzae) (UniProt B7VU80); experiment: Inhibition of Aspergillus oryzae beta-galactosidase at 1 mM using p-nitrophenyl glycopyranoside preincubated for 5 mins followed by substrate addition measured after 20 mins by visible absorption spectroscopic method relative to control
T1 sequence (whole entry): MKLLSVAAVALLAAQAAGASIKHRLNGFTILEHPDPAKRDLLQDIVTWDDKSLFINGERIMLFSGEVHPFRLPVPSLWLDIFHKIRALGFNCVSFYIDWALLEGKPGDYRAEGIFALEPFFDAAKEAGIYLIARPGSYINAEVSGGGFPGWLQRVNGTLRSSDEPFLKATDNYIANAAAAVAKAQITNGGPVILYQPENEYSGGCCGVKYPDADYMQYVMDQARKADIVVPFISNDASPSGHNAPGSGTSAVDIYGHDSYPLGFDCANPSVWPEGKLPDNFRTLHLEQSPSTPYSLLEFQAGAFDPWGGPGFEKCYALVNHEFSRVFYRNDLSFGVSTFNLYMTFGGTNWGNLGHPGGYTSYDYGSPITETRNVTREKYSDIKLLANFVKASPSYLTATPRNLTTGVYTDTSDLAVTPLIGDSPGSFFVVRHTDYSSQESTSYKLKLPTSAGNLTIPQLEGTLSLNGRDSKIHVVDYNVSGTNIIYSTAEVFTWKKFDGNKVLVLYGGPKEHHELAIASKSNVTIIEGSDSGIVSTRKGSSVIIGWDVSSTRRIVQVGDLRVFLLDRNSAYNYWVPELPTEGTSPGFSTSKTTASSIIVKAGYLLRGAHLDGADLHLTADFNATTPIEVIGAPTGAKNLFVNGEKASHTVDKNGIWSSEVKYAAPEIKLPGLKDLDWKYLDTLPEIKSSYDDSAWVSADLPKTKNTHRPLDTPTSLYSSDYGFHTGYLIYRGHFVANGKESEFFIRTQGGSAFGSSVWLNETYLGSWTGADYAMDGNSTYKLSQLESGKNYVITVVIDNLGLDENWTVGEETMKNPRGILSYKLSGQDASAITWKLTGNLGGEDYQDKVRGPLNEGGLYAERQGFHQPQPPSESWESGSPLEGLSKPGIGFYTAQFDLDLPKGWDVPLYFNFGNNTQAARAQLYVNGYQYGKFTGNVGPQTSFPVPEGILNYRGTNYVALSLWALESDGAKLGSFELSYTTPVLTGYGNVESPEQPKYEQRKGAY
In short: (§1)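 Test compound at 1 mM in well. Mix: 0.01–0.5 units/mL enzyme plus 10 mM p-nitrophenyl glycopyranoside (aqueous solution), buffered to the enzyme's optimal pH. Enzyme and inhibitor preincubated 5 min at rt. Substrate then added and incubated 20 min at 37 °C. Stopped with sodium borate (pH 9.8). p-Nitrophenolate read at 405 nm. Duplicates averaged.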

[2] = biological target: T2, Alpha-mannosidase (Canavalia ensiformis) (UniProt C0HJB3); experiment: Inhibition of jack bean alpha-mannosidase at 1 mM using p-nitrophenyl glycopyranoside preincubated for 5 mins followed by substrate addition measured after 20 mins by visible absorption spectroscopic method relative to control; in short: as §1
T2 sequence (whole entry): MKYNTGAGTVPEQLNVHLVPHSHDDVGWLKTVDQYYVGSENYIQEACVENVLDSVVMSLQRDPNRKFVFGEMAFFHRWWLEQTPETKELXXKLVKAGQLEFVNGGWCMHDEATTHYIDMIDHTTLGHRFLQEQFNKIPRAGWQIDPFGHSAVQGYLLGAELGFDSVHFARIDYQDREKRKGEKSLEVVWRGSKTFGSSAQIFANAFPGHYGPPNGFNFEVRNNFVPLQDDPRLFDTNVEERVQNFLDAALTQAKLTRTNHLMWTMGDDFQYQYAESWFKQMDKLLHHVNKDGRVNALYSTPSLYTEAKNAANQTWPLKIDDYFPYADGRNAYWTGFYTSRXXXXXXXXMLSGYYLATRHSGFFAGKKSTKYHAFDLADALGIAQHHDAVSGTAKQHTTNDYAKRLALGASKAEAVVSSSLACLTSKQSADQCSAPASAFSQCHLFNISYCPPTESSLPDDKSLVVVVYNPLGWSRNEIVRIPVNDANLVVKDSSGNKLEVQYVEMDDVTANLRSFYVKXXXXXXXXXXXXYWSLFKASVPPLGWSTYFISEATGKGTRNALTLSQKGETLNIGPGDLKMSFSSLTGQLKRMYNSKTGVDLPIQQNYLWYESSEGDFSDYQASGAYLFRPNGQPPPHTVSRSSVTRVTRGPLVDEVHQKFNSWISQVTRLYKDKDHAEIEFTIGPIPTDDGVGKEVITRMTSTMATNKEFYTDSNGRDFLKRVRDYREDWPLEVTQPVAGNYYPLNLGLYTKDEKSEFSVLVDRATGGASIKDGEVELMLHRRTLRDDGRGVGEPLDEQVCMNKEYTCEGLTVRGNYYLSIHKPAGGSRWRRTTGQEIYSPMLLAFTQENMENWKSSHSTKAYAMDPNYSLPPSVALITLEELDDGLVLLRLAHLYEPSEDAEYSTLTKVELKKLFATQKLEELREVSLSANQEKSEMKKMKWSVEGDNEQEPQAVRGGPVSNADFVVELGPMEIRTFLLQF

Alpha-galactosidase A = biological target: T3, Alpha-galactosidase A (Homo sapiens, UniProt P06280); experiment: Inhibition of human lysosomal alpha-galactosidase A using 4-methylumbelliferyl-alpha-D-galactopyranoside as substrate preincubated for 45 mins followed by substrate addition measured after 30 mins by fluorescence spectroscopic method
T3 sequence (P06280 whole entry): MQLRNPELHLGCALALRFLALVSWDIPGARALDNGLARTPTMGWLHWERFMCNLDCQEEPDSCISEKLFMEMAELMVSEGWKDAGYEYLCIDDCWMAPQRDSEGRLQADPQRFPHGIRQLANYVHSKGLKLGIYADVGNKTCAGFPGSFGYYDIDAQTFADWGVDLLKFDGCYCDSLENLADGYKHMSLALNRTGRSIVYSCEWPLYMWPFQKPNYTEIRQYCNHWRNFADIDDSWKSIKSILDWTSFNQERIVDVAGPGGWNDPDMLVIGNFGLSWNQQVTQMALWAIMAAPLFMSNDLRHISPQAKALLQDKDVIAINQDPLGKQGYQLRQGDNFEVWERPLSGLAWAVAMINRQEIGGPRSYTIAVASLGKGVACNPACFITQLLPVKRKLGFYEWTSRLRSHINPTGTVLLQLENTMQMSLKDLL
In short: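 Enzyme in 100 mM McIlvaine buffer pH 5.2 with 0.25% sodium taurocholate and 0.1% Triton X-100, with inhibitor. Preincubated at 0 °C for 45 min, then started with 3 mM 4-methylumbelliferyl glycoside substrate solution and incubated 30 min at 37 °C. Stopped with 400 mM glycine-NaOH pH 10.6. 4-Methylumbelliferone fluorescence read at ex 362/em 450 nm.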

[3] = biological target: Alpha-galactosidase (Coffea arabica) (UniProt Q42656); experiment: Inhibition of coffee beans alpha-galactosidase at 50 uM using p-nitrophenyl glycopyranoside preincubated for 5 mins followed by substrate addition measured after 20 mins by visible absorption spectroscopic method relative to control
Alpha-galactosidase (Coffea arabica), sequence (Q42656 16-378 limits assumed): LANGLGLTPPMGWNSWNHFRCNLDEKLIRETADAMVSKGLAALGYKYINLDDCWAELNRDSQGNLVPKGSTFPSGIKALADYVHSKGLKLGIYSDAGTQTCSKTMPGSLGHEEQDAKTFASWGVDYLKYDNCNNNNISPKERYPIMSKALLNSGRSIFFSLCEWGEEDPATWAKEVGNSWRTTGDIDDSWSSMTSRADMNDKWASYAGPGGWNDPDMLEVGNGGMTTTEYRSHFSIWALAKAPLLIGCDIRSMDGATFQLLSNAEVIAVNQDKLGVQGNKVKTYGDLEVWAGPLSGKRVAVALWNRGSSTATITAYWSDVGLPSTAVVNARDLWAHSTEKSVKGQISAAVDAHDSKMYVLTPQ
In short: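 Crude triazoles from in situ CuAAC (ascorbate/CuSO4, 24 h rt, water-diluted) were screened at 50 μM per well, assuming full conversion. Enzyme was coffee bean α-galactosidase at pH 6, 37 °C, with p-nitrophenyl glycoside substrate and 405 nm read-out. Blanks of CuSO4, ascorbate and each alkyne were run.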

inhibition [1]	inhibition [2]	IC50 (Alpha-galactosidase A) [µM]	inhibition [3] [%]	SMILES
41%	inactive	171	62	O[C@@H]1[C@H](O)CN[C@@H]1Cn1cc(-c2ccccc2)nn1
inactive	inactive			O[C@@H]1[C@H](O)CN[C@H]1Cn1cc(-c2ccccc2)nn1
